Measured values collected from several papers.
Protocols differ between the studies behind these lines. pEC50, pIC50: −log10 of the molar value.
Effect on: cell growth or viability

| SMILES | cell line | method | time | endpoint | value |
| --- | --- | --- | --- | --- | --- |
| COc1cc(Nc2nccc(-c3cnn4nc(OC)ccc34)n2)cc(C(F)(F)F)c1 | P31-FUJ | ATP luminescence | – | pIC50 | 5.96 |
| c1ccc2cc(Cn3cc[n+](Cc4ccc5ccccc5c4)c3)ccc2c1 | HOP-92 | SRB | – | TGI | 1.39 µM |
| Cc1cc(C)n(C(=S)[S][Au][PH](CCCCCC[PH]([Au][S]C(=S)n2nc(C)cc2C)(c2ccccc2)c2ccccc2)(c2ccccc2)c2ccccc2)n1 | UO-31 | – | – | GI50 | 0.482 µM |
| c1ccc(-c2n(Cc3ccc4ccccc4c3)cc[n+]2Cc2ccc3ccccc3c2)cc1 | HOP-62 | SRB | – | TGI | 3.23 µM |
| CN(C)CCOc1ccc(-c2nc(-c3ccncc3)c(-c3ccc4c(c3)CC/C4=N\O)[nH]2)cc1 | 451Lu | ATP luminescence | 72 h | pEC50 | 6.17 |
| COc1cccc(Oc2ccccc2NC(=O)CNC(=O)c2cccc3ccccc23)c1 | UO-31 | SRB | 48 h | GI50 | 1.82 µM |
| COc1ccc(-c2ccc(-c3ccc(C(=N)N)nc3)s2)cc1 | UO-31 | – | – | GI50 | 1.64 µM |
| COc1cc(OC)c2nccc(N3CCc4c(cc(Cn5ccnc5)cc4-c4cn(C)nc4C(F)(F)F)C3=O)c2c1 | K562 | ATP luminescence | 5 days | GI50 | 7.3 µM |
| Cc1n(Cc2ccc3ccccc3n2)cc[n+]1Cc1ccc2ccccc2c1 | HOP-92 | SRB | – | TGI | 3.81 µM |
| C[C@@H](Oc1cc(-c2cnn(C3CCNCC3)c2)cnc1N)c1c(Cl)ccc(F)c1Cl | M091 | resazurin | 48 h | GI50 | 0.01 µM |
| Nc1ncnc2c1ncn2[C@@H]1O[C@H](CO)[C@@H](O)[C@@H]1O | CAL-27 | – | 72 h | pIC50 | < 4.70 |
| COc1cc(-c2ccc(-c3ccc(C(=N)N)nc3)s2)cc(OC)c1OC | HOP-92 | SRB | – | GI50 | 1.91 µM |
| CCCc1n(Cc2ccc3ccccc3n2)cc[n+]1Cc1ccc2ccccc2c1 | HOP-62 | SRB | – | TGI | 5.38 µM |
| Nc1c2c(nc3ccccc13)CCCC2O (centres unmarked) | CAL-27 | – | 72 h | pIC50 | < 4.70 |
